# Measured values published in ChEMBL document CHEMBL2321684, “Novel hybrids of optically active ring-opened 3-n-butylphthalide derivative and isosorbide as potential anti-ischemic stroke agents” (J Med Chem, 2013).
# Activity calls are given as the source filed them. The calls are words filed in the database; no cut-off is given here.
# Tests used:
# [1] = Biodistribution in ICR mouse brain at 680 mg/kg, po after 1 hr by HPLC analysis; format: ADME, organism-based; set-up: dose 680 mg/kg, route oral; conditions: read-out: Drug uptake
# Method in brief: (§1)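 Male ICR mice (30−35 g), n = 6 per time point, were given a single 680 mg/kg gavage dose and sacrificed at 0.5, 1, 2, 4 and 8 h. Brains were rinsed, weighed and homogenized in 3 volumes of saline. Plasma and homogenate were precipitated with 3 volumes of acetonitrile.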
# [2] = Antiplatelet aggregation activity in rabbit platelets assessed as inhibition of ADP-induced platelet aggregation at 1 mM incubated for 5 mins prior to ADP-challenge measured within 5 mins by Born's turbidimetric analysis relative to control; format: functional; conditions: Oryctolagus cuniculus
# Method in brief: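 Rabbit carotid blood was citrated (3.8%, 9:1). PRP was adjusted with PPP to 400−450 × 10⁹ platelets/L. PRP was preincubated with compound or DMSO for 5 min at 37 °C, then aggregation was induced with ADP at 10 μM. Maximum aggregation rate was recorded over 5 min using Born's turbidimetry. Inhibition % was calculated versus vehicle; n = 6, mean ± SD.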
# [3] = Plasma concentration in ICR mouse at 680 mg/kg, po after 2 hrs by HPLC analysis; format: ADME, organism-based; set-up: dose 680 mg/kg, route oral; method in brief: as §1
# Rattus norvegicus [4] = assay: Antithrombotic activity in Sprague-Dawley rat assessed as reduction in arteriovenous shunt-induced dry thrombus weight at 340 mg/kg, administered via gavage for 7 days prior to arteriovenous shunt-challenge measured up to 15 mins relative to control; format: functional, organism-based; set-up: dose 340 mg/kg
# Method in brief: (§2)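 Male SD rats (250−280 g), n = 12 per group, dosed by gavage daily for 7 days in 0.5% CMC-Na. Two hours after the last dose, rats were anesthetized with chloral hydrate (300 mg/kg ip). A saline-filled 14 cm polyethylene catheter holding a 6 cm silk thread linked the left jugular vein and right carotid artery for 15 min. The thrombus was then weighed wet and dry. Results are mean ± SD, analysed by ANOVA/Tukey.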
# Rattus norvegicus [5] = assay: Antiischemic activity in Sprague-Dawley rat assessed as reduction in middle cerebral artery occlusion-induced necrosis in neurons at 80 mg/kg administered via gavage for 7 days prior to middle cerebral artery occlusion-challenge measured after 24 hrs by microscopic analysis; format: functional, organism-based; set-up: dose 80 mg/kg
# Method in brief: (§3)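 Male SD rats (280−320 g), n = 12 per group, dosed by gavage daily for 7 days in 0.5% CMC-Na vehicle. Sham animals received vehicle only. Two hours after the last dose, rats were anesthetized with chloral hydrate (300 mg/kg ip) and given MCAO for 2 h, then reperfused. Body temperature was held at 37 °C. All endpoints were read at 24 h post reperfusion.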
# Rattus norvegicus [6] = assay: Antithrombotic activity in Sprague-Dawley rat assessed as reduction in arteriovenous shunt-induced wet thrombus weight at 340 mg/kg, administered via gavage for 7 days prior to arteriovenous shunt-challenge measured up to 15 mins relative to control; format: functional, organism-based; set-up: dose 340 mg/kg; method in brief: as §2
# [7] = Plasma concentration in ICR mouse at 680 mg/kg, po after 4 hrs by HPLC analysis; format: ADME, organism-based; set-up: dose 680 mg/kg, route oral; method in brief: as §1
# Rattus norvegicus [8] = assay: Antiischemic activity in Sprague-Dawley rat assessed as reduction in middle cerebral artery occlusion-induced abnormal changes in brain at 80 mg/kg administered via gavage for 7 days prior to middle cerebral artery occlusion-challenge measured after 24 hrs by microscopic analysis; format: functional, organism-based; set-up: dose 80 mg/kg; method in brief: as §3
# [9] = Biodistribution in ICR mouse brain at 680 mg/kg, po after 2 hrs by HPLC analysis; format: ADME, organism-based; set-up: dose 680 mg/kg, route oral; conditions: read-out: Drug uptake; method in brief: as §1
# Rattus norvegicus [10] = assay: Antiischemic activity in Sprague-Dawley rat assessed as reduction in middle cerebral artery occlusion-induced abnormal changes in brain at 340 mg/kg administered via gavage for 7 days prior to middle cerebral artery occlusion-challenge measured after 24 hrs by microscopic analysis; format: functional, organism-based; set-up: dose 340 mg/kg; method in brief: as §3
# [11] = Stability in artificial intestinal juice assessed as compound remaining at pH 6.8 after 8 hr by HPLC analysis; format: physicochemical; conditions: simulated gi fluid, pH 6.8, 8 h
# [12] = Stability in artificial intestinal juice assessed as compound remaining at pH 6.8 after 4 hr by HPLC analysis; format: physicochemical; conditions: simulated gi fluid, pH 6.8, 4 h
# Rattus norvegicus [13] = assay: (§4) Antiischemic activity in Sprague-Dawley rat assessed as reduction in middle cerebral artery occlusion-induced water content in brain at 80 mg/kg administered via gavage for 7 days prior to middle cerebral artery occlusion-challenge measured after 24 hrs relative to control; format: functional, organism-based; set-up: dose 80 mg/kg; method in brief: as §3
# Rattus norvegicus [14] = assay: Antiischemic activity in Sprague-Dawley rat assessed as reduction in middle cerebral artery occlusion-induced inflammatory infiltrates in brain at 80 mg/kg administered via gavage for 7 days prior to middle cerebral artery occlusion-challenge measured after 24 hrs by microscopic analysis; format: functional, organism-based; set-up: dose 80 mg/kg; method in brief: as §3
# [15] = Biodistribution in ICR mouse brain at 680 mg/kg, po after 8 hrs by HPLC analysis; format: ADME, organism-based; set-up: dose 680 mg/kg, route oral; conditions: read-out: Drug uptake; method in brief: as §1
# [16] = Stability in artificial gastric juice assessed as compound remaining at pH 1.5 after 8 hr by HPLC analysis; format: physicochemical; conditions: simulated gi fluid, pH 1.5, 8 h
# Rattus norvegicus [17] = assay: as §4, with “infarct size” for “water content”, “340” for “80”, “hrs by triphenyltetrazolium chloride assay” for “hrs”; format: functional, organism-based; set-up: dose 340 mg/kg; method in brief: as §3
smiles,measurement,setting,value
CCCC[C@H](OC(=O)CN1CCN(C)CC1)c1ccccc1C(=O)O[C@H]1CO[C@H]2[C@@H]1OC[C@H]2OC(=O)c1ccccc1[C@H](CCCC)OC(=O)CN1CCN(C)CC1,concentration at 1 h,[1],260 ng/mL
same,inhibition at 1000 µM,[2],50.1%
same,concentration at 2 h,[3],186 ng/mL
same,Activity,Rattus norvegicus [4],Active
same,Activity,Rattus norvegicus [5],Active
same,Activity,Rattus norvegicus [6],Active
same,concentration at 4 h,[7],126 ng/mL
same,Activity,Rattus norvegicus [8],Active
same,concentration at 2 h,[9],174 ng/mL
same,Activity,Rattus norvegicus [10],Active
same,Stability,[11],4.92 µM
same,Stability,[12],4.89 µM
same,Activity,Rattus norvegicus [13],Active
same,Activity,Rattus norvegicus [14],Active
same,concentration at 8 h,[15],16.7 ng/mL
same,Stability,[16],4.96 µM
same,Activity,Rattus norvegicus [17],Active
